Data taken from ChEMBL document CHEMBL1127739, “Newly discovered stereochemical requirements in the side-chain conformation of delta opioid agonists for recognizing opioid delta receptors” (J Med Chem, 1994).

How the values were obtained:
[1] = target: Delta-type opioid receptor (Mus musculus, UniProt P32300); assay: Effective concentration was measured towards delta opioid receptor using mouse vas deferens(MVD, delta) bioassay in vitro
Procedure, shortened: (§1)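 Electrically stimulated MVD (male ICR mice, 25–30 g) and GPI longitudinal muscle-myenteric plexus (male Hartley guinea pigs, 150–400 g) in 37 °C oxygenated Krebs, magnesium-free for MVD. Tension 1 g (MVD 0.5 g); stimulation 0.1 Hz, 0.4-ms pulses (MVD 2.0 ms), supramaximal voltage.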

[2] = target: Mu-type opioid receptor (Cavia porcellus, UniProt P97266); assay: Effective concentration was measured towards mu opioid receptor using guinea pig ileum (GPI, mu) bioassay in vitro; type: tissue-based; procedure, shortened: as §1
[3] = target: Opioid receptors; mu & delta (Homo sapiens) (UniProt P41143+P35372); assay: Selectivity is the ratio between EC50 values GPI(mu) and MVD(delta); type: protein assay
Procedure, shortened: as §1, with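 “voltage. Agonist applied 3 min; percent inhibition of contraction height.” for “voltage.”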

[4] = Selectivity is the ratio between IC50 values of [3H]CTOP and [3H][p-Cl-phe4]-DPDPE
Procedure, shortened: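 Brain membranes were homogenised in 50 mM Tris-HCl pH 7.4, pelleted at 48000g, and preincubated at 25 °C for 30 min to strip endogenous peptides. Buffer contained BSA, bestatin, bacitracin, captopril and toluenesulfonyl fluoride. δ radioligand was [3H][D-Pen2,p-Cl-Phe4,D-Pen5]enkephalin 0.75 nM; μ was [3H]CTOP 0.5 nM. Ten concentrations over 800-fold, in duplicate. Nonspecific binding used 10 μM naltrexone. Incubated 25 °C for 3 h, then filtered and counted.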

Sequence of Mu-type opioid receptor (P97266 whole entry): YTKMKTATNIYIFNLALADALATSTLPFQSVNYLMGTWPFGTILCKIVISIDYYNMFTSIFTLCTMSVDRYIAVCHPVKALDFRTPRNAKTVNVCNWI
Sequence of Opioid receptors; mu & delta (Homo sapiens) (P35372 whole entry, looked up): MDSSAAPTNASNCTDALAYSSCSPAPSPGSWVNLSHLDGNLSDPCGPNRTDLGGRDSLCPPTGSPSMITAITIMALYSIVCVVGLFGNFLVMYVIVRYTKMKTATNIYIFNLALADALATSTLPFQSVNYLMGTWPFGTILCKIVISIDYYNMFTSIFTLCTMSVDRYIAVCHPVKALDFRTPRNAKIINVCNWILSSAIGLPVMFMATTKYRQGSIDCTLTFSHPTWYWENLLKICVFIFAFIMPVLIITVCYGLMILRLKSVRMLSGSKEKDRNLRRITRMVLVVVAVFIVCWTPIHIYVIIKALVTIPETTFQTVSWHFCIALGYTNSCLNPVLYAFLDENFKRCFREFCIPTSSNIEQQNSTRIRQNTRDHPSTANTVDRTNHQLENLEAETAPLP
Sequence of Opioid receptors; mu & delta (Homo sapiens) (P41143 whole entry, looked up): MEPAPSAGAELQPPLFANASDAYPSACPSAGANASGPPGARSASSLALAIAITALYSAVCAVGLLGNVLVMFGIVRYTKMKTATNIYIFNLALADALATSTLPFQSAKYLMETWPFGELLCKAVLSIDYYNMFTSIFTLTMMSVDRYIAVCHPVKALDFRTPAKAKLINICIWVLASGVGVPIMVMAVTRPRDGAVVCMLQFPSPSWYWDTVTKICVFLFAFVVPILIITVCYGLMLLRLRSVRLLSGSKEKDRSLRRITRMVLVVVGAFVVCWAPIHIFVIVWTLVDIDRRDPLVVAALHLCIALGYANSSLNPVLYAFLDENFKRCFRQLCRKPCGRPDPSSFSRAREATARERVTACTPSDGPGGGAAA
Sequence of Delta-type opioid receptor (P32300 whole entry): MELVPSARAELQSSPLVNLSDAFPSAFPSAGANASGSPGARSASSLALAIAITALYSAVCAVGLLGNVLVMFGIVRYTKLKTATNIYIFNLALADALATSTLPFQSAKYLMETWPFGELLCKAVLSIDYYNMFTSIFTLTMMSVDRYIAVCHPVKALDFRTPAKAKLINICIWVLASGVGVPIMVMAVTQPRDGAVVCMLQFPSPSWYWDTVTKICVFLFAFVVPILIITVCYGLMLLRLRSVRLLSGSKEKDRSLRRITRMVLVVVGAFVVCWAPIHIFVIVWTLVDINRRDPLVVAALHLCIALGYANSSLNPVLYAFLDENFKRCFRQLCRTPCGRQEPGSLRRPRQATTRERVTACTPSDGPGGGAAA

## Cc1cc(O)cc(C)c1[C@H](C)[C@H](N)C(=O)N[C@H](C)C(=O)N[C@@H](Cc1ccccc1)C(=O)N[C@@H](CC(=O)O)C(=O)N[C@H](C(=O)N[C@H](C(=O)NCC(N)=O)C(C)C)C(C)C
[1]
  EC50: 0.66 nM
[2]
  EC50: 3840 nM
[3]
  Selectivity: 5820
[4]
  Selectivity: 5740

## Cc1cc(O)cc(C)c1[C@H](C)[C@H](N)C(=O)N[C@H]1C(=O)NCC(=O)N[C@@H](Cc2ccccc2)C(=O)N[C@@H](C(=O)O)C(C)(C)SSC1(C)C
[1]
  EC50: 168 nM
[2]
  EC50: 293 nM
[3]
  Selectivity: 1.74
[4]
  Selectivity: 3.4
